Experimental data from ChEMBL document CHEMBL4028856, “Discovery of Small Molecules Targeting the Synergy of Cardiac Transcription Factors GATA4 and NKX2-5” (J Med Chem, 2017).
Activity calls are given as the source filed them. No cut-off for these calls is given here.

Assays:
[1] = biological target: Vascular endothelial growth factor receptor 2 (Homo sapiens) (UniProt P35968); assay: Inhibition of human VEGFR2 at 30 uM
Method in brief: (§1)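 48-kinase profiling panel; compounds tested at 30 μM in duplicate.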

[2] = biological target: Mitogen-activated protein kinase 1 (Homo sapiens) (UniProt P28482); assay: Inhibition of human ERK2 at 30 uM; method in brief: as §1
Sequence of Mitogen-activated protein kinase 1 (Homo sapiens) (P28482 whole entry): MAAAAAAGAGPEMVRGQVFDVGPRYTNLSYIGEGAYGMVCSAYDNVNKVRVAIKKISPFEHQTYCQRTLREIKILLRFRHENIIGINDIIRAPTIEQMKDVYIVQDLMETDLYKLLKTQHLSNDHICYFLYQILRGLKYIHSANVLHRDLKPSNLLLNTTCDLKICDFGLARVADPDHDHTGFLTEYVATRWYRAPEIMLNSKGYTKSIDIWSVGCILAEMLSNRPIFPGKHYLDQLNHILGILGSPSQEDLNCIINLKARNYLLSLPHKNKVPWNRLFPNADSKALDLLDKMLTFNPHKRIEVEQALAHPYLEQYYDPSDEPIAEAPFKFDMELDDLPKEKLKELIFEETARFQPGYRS

[3] = biological target: Transcription factor GATA-4 (Mus musculus) (UniProt Q08369); assay: Inhibition of mouse GATA4-driven transactivation of luciferase reporter construct containing BNP minimal promoter expressed in African green monkey COS-1 cells after 30 hrs by luminometer; assay type: cell-based
Sequence of Transcription factor GATA-4 (Mus musculus) (Q08369 whole entry): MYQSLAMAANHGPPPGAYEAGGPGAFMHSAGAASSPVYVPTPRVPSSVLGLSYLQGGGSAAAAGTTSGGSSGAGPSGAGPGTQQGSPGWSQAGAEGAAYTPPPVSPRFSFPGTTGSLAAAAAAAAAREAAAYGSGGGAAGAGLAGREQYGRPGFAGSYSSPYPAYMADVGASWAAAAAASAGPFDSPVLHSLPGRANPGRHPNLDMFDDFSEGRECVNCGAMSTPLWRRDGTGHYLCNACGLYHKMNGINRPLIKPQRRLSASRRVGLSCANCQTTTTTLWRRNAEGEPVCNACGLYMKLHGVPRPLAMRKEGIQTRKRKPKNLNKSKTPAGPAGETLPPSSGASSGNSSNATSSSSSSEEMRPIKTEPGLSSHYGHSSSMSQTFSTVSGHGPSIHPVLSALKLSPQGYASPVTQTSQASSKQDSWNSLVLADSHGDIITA
Method in brief: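 COS-1 cells co-transfected with firefly luciferase driven by BNP minimal or −90 bp BNP promoter, Renilla pRL-TKd238, and pMT2-GATA4 or empty pMT2. Compounds added 6 h post-transfection in 0.1% DMSO, refreshed with medium at 24 h; lysis at 30 h; dual-luciferase, firefly/Renilla normalized to vehicle; triplicate wells.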

[4] = Drug metabolism in mouse embryonic stem cells assessed as formation of N-[4-(Ethylamino)phenyl]-5-methyl-3-phenylisoxazole-4-carboxamide at 3 to 5 uM measured after 10 days by HPLC/MS method; assay type: ADME, cell-based; conditions: embryonic stem cell, 240 h
Method in brief: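 Mouse embryonic stem cells exposed 5 and 10 days to 3 or 5 μM, with DMSO and EB differentiation medium blanks. Medium extracted with chloroform; cells pelleted, saline-washed twice, sonicated in chloroform. UPLC-ESI(+)-QTOF/MS, BEH C18, 0.1% formic acid water/acetonitrile gradient 7–80% B over 5 min, 0.6 mL/min, 40 °C.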

[5] = organism: Homo sapiens; assay: Inhibition of human PKA at 30 uM; method in brief: as §1
[6] = biological target: GATA4/NKX2-5 (Mus musculus) (UniProt Q08369+P42582); assay: Inhibition of mouse GATA4/FLAG-tagged NKX2-5 interaction expressed in African green monkey COS-1 cells at 100 uM by coimmunoprecipitation method; assay type: cell-based
Method in brief: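 FLAG-NKX2-5 and GATA4 lysates from COS-1 cells incubated overnight at 4 °C with anti-FLAG agarose in Tris/NaCl/Triton lysis buffer with protease/phosphatase inhibitors; beads washed thrice, eluted by boiling, SDS-PAGE, immunoblotted for GATA4 and NKX2-5, ECL detection.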

[7] = biological target: Cannabinoid receptor 2 (Homo sapiens) (UniProt P34972); assay: Agonist activity at human CB2 receptor expressed in rat hematopoietic Chem-4 cells assessed as induction of calcium flux at 12.5 uM by fluorescence assay; assay type: functional, cell-based
Sequence of Cannabinoid receptor 2 (Homo sapiens) (P34972 whole entry): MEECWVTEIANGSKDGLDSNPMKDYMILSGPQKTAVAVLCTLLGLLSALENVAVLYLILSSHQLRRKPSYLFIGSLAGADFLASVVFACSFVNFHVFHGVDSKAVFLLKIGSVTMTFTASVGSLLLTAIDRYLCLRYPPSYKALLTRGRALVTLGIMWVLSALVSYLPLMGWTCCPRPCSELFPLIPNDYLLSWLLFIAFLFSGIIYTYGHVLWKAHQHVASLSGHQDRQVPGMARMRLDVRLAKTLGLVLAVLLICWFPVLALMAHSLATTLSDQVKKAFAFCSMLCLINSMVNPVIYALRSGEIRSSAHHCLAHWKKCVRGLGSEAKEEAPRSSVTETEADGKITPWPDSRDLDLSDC
Method in brief: (§2)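 GPCR profiling panel of cell-based functional assays covering 165 GPCRs; agonist mode tested at 12.5 μM and antagonist mode at 10 μM, in duplicate.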

[8] = biological target: Hydroxycarboxylic acid receptor 2 (Homo sapiens) (UniProt Q8TDS4); assay: Antagonist activity at human GPR109A expressed in rat Chem-4 cells assessed as inhibition of calcium flux at 10 uM by fluorescence assay; assay type: functional, cell-based; method in brief: as §2
Sequence of Hydroxycarboxylic acid receptor 2 (Homo sapiens) (Q8TDS4 whole entry): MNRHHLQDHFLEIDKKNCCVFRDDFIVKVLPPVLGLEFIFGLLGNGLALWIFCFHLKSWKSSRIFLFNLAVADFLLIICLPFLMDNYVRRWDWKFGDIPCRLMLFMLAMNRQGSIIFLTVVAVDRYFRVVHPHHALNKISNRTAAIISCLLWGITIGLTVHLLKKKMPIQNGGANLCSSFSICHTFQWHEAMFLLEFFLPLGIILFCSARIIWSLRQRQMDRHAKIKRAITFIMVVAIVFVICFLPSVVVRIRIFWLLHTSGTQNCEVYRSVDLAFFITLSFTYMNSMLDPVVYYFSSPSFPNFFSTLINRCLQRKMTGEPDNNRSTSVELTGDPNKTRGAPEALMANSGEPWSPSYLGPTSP

[9] = biological target: Transcription factor GATA-4 (Rattus norvegicus) (UniProt P46152); assay: Inhibition of binding of GATA4 to [32P]-double stranded oligonucleotide in neonatal rat ventricular cardiomyocytes at 50 uM measured after 24 hrs by EMSA method
Sequence of Transcription factor GATA-4 (Rattus norvegicus) (P46152 whole entry): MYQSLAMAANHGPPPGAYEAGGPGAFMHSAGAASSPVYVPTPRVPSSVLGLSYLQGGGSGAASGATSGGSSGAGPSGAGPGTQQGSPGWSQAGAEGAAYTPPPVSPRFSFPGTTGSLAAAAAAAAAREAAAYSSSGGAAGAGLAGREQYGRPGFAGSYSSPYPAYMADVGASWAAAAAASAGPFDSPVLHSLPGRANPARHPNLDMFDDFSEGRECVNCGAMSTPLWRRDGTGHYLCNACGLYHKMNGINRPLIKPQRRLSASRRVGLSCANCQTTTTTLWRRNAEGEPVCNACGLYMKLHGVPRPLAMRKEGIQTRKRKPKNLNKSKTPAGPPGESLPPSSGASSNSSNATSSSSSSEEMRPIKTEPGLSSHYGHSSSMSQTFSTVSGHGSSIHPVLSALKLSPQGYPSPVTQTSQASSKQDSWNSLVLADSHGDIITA
Method in brief: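 Neonatal rat cardiomyocytes treated 24 h with 50 μM; nuclear extracts incubated 20 min with [α-32P]dCTP Klenow-labeled GATA4- or NKX2-5-site oligonucleotide in HEPES/NaCl/KCl/MgCl2 buffer with poly(dI-dC); 5% native PAGE, phosphorimager; supershift with anti-GATA4/NKX2-5; relative to vehicle, mean ± SD, n = 3–5.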

[10] = biological target: Hydroxycarboxylic acid receptor 2 (Homo sapiens) (UniProt Q8TDS4); assay: Agonist activity at human GPR109A expressed in Chem-4 cells assessed as induction of calcium flux at 12.5 uM by fluorescence assay; assay type: functional, cell-based; method in brief: as §2
[11] = biological target: Mitogen-activated protein kinase 14 (Homo sapiens) (UniProt Q16539); assay: Inhibition of human p38alpha MAPK at 30 uM; method in brief: as §1
Sequence of Mitogen-activated protein kinase 14 (Homo sapiens) (Q16539 whole entry): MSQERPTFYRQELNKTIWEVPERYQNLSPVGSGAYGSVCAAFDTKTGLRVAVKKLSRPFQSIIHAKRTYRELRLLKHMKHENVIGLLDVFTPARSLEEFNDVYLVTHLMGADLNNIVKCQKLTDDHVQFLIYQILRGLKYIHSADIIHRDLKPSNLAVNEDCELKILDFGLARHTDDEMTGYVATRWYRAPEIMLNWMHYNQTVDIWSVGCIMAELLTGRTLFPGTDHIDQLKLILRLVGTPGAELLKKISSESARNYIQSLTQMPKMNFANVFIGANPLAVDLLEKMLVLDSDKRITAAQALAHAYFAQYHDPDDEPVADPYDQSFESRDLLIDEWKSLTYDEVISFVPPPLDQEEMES

[12] = Induction of apoptosis in endothelin-1 induced neonatal rat ventricular cardiomyocytes at 50 uM measured after 24 hrs by TUNEL assay; assay type: cell-based; conditions: cardiac muscle cell
Method in brief: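 Neonatal rat cardiomyocytes on 8-well chamber slides treated 24 h at 50 μM; apoptotic cells detected by TUNEL with peroxidase in situ kit.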

[13] = Induction of aggregation of compound at 3 to 30 uM by nephalometric method
[14] = biological target: Cannabinoid receptor 2 (Homo sapiens) (UniProt P34972); assay: Antagonist activity at human CB2 receptor expressed in rat hematopoietic Chem-4 cells assessed as inhibition of CP55940 induced calcium flux at 10 uM by fluorescence assay; assay type: functional, cell-based; method in brief: as §2
[15] = biological target: Epidermal growth factor receptor (Homo sapiens) (UniProt P00533); assay: Inhibition of human EGFR at 30 uM; method in brief: as §1
Sequence of Epidermal growth factor receptor (Homo sapiens) (P00533 whole entry): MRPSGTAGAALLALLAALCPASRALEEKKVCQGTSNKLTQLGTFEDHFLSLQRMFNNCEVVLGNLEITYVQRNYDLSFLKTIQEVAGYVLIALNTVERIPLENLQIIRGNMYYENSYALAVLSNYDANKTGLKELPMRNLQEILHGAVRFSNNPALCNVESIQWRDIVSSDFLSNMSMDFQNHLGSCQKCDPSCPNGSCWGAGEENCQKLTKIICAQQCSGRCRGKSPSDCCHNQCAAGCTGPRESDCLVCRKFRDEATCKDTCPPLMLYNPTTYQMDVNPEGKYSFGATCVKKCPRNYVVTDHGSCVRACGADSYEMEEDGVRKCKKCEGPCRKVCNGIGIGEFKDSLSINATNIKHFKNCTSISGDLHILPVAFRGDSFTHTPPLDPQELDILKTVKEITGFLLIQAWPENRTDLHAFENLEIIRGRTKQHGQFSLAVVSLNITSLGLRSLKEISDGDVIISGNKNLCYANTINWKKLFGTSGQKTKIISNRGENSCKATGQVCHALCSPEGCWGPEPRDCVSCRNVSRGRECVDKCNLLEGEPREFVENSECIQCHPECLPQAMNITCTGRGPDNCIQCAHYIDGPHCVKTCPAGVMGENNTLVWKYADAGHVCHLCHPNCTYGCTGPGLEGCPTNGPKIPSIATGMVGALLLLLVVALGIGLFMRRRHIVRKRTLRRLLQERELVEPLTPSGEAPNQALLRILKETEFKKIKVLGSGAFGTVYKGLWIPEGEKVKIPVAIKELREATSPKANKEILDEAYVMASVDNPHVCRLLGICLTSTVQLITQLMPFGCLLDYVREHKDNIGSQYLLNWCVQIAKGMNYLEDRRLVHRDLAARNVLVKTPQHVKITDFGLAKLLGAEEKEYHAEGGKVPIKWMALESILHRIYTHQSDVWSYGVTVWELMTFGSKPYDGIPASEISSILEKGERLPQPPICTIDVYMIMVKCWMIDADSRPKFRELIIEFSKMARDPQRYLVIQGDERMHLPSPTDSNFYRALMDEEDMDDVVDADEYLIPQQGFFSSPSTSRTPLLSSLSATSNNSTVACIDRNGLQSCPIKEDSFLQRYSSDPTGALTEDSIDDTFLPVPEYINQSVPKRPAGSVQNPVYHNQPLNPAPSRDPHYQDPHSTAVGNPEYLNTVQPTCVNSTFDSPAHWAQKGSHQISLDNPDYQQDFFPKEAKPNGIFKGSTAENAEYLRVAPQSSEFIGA

Sequence of Vascular endothelial growth factor receptor 2 (Homo sapiens) (P35968 whole entry): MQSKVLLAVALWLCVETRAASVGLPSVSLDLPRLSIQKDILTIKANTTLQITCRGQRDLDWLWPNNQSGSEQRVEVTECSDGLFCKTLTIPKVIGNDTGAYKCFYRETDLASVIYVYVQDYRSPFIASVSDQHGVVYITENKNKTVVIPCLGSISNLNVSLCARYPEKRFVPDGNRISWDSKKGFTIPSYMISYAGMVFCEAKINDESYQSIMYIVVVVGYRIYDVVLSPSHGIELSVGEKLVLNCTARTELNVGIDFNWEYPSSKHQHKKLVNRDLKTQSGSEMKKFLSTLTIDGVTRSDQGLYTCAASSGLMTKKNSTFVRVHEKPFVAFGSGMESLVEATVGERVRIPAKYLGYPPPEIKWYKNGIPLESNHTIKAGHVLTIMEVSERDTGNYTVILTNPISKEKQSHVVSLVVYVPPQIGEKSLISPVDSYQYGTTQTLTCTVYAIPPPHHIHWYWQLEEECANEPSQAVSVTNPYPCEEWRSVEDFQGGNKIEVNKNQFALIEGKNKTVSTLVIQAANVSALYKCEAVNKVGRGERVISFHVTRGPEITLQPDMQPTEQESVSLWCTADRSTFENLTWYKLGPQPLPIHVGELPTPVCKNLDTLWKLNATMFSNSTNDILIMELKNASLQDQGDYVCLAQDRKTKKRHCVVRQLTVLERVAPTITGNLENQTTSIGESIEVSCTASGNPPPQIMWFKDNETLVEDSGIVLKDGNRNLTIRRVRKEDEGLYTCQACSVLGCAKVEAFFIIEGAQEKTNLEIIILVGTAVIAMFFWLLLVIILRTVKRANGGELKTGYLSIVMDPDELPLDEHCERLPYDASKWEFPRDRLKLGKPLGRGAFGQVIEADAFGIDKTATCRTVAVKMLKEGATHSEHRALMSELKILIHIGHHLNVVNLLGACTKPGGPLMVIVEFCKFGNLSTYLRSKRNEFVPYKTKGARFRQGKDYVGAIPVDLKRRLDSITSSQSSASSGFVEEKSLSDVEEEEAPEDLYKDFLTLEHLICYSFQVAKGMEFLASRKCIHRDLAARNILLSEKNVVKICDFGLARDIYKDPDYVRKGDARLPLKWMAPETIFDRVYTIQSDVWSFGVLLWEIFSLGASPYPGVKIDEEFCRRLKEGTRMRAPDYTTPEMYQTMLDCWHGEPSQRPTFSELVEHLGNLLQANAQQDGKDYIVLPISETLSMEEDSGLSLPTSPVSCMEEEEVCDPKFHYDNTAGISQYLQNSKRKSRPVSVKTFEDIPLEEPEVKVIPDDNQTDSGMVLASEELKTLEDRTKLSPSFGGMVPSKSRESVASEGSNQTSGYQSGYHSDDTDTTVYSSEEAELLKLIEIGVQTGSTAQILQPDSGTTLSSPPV

CCN(CC)c1ccc(NC(=O)c2c(-c3ccccc3)noc2C)cc1
inhibition [1]: 64% | inhibition [2]: inactive | inhibition [3]: Active | Drug metabolism [4]: Metabolite_Detected | inhibition [5]: inactive | inhibition [6]: Active | Activity [7]: inactive | inhibition [8]: 58.5% | inhibition [9]: 29% | Activity [10]: inactive | inhibition [11]: inactive | Activity [12]: Non-Toxic | Activity [13]: inactive | inhibition [14]: 91.8% | inhibition [15]: 54%
